Data taken from ChEMBL document CHEMBL4513216, “Probing the Open Global Health Chemical Diversity Library for Multistage-Active Starting Points for Next-Generation Antimalarials” (ACS Infect Dis, 2020).

Experiment: Toxicity liver stage against HepG2, at 10uM
Assay type: cell-based
Set-up: test concentration 10 uM, cell line HepG2-A16-CD81EGFP
Details: human, HepG2-A16-CD81EGFP cells; read-out: INHIBITION
Summary of the method: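 Uninfected HepG2-A16-CD81EGFP cells, 3 × 10^3 per well, 1536-well, plated on prespotted compound at 10 μM final, parasite-free screening media added to match infected plates; puromycin 10 μM positive, DMSO 0.5% negative; run in parallel with 48 h PbLuc assay at 37 °C, 5% CO2; viability by CellTiter-Glo luminescence, normalized to controls.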

SMILES	cytotoxicity at 10 µM [%]
CC(C)COCCNC1CCN(c2ccccn2)CC1	-2.12
O=C(c1cc[nH]n1)N1CCCC1c1cnccn1 (stereo not given)	-25.4
N#Cc1ccccc1C(=O)N1C[C@@H](CN2CCOCC2)[C@@H](CO)C1	-1.06
COc1cc(N2CCC3(CC2)CCN(c2cccnc2)C3=O)ncn1	-116
COc1ccc(CN2CCC3(CCCN(C)C3=O)C2)c(Cl)c1OC (stereo not given)	-1.24
N#CC1(C(=O)Nc2ccc(OC(F)F)cc2)CCCC1	-11.1
O=C(c1ccc(-n2ccnc2)nc1)N1CCCC(n2cccn2)C1 (stereo not given)	-5.13
O=C(C1CCOC1)N1C[C@H]2CN(Cc3nccs3)C[C@H]2C1 (stereo not given in full)	5.04
COc1ccc(-n2cc(CNC(=O)c3ccc[nH]3)nn2)cc1	-10.9
O=C(COC1CCCC1)N1C[C@@H]2CN(Cc3ccoc3)CCO[C@@H]2C1	4.65
CS(=O)(=O)NC[C@H]1Cn2c(-c3ccc(Cl)cc3)cnc2CO1	-3.58
c1cnc(-c2noc(C3CN(Cc4ccc5c(c4)CCO5)C3)n2)cn1	1.35
COc1cnc(N2CCCN(Cc3ccc(F)cc3)CC2)nc1	-5.41
CC(c1cccc(Cl)c1)N(C)Cc1nc2c(cnn2C)c(=O)[nH]1 (stereo not given)	-10.5
Cc1nnc(N2CC[C@H](OCC3CC3)[C@@H](Cc3ccccc3)C2)s1	5.25
O=C(c1ccc2[nH]ccc2c1)N1CCCCC1c1nc[nH]n1 (stereo not given)	-9.04
CSCc1ccc(N(C)CC2CCCN(C(C)C)C2)nc1 (stereo not given)	-128
Cn1c(-c2ccccc2Cl)nc2cc(C(=O)NCCOCCO)cnc21	-0.951
CC(C)(C)c1nnc(CN2CCn3c(nnc3C3CC3)C2)o1	4.45
Cc1nc(-c2ccnn2C)cc(C2CCCN(S(C)(=O)=O)C2)n1 (stereo not given)	-0.66
CN(C)c1ccccc1C(=O)N1CCCC(c2cccc(C(=O)O)c2)C1 (stereo not given)	-6.11
N#Cc1cccc(N2CCCC3(C2)CN(c2ncccn2)CCO3)n1 (stereo not given)	17.8

SMILES	cytotoxicity at 10 µM [%]
c1cncc(-c2ccc3c(c2)C2(CC3)CCN(c3nncs3)CC2)c1	13.1
CCCc1nc(C[S+]([O-])Cc2cn3cccc(C)c3n2)no1 (stereo not given)	2.48
O=C(NC1CCCNC1)c1cc(COc2cccc(C(F)(F)F)c2)[nH]n1 (stereo not given)	-1.31
CN(CCN1CCCCCC1)C(=O)c1cc(CN2CCCC(O)C2)on1 (stereo not given)	-0.641
Cc1nnc(N2CCC(CN(C)C(C)C)CC2)c(C#N)c1C	3.63
CCc1nc(C2CCCN2CC(=O)Nc2cc(C)on2)no1 (stereo not given)	-3.08
CN1CCO[C@@H]2CN(C(=O)NCc3ccccc3)CC[C@@H]2C1	-104
CN(C)c1cc(C(=O)NC2(c3cccc(F)c3)CCOCC2)ccn1	-1.31
CCN1CCC(NC(=O)CN2CCCC2Cn2cccn2)CC1 (stereo not given)	1.98
OC1(CNc2cccc(F)c2)CCNCC1	5.38
Cn1ncc2c(NC3CCCN(C(=O)C4CC4)C3)nc(C(C)(C)C)nc21 (stereo not given)	12
CC(C)N1Cc2c(C(=O)N3CCN(C)CC3)nn(C)c2C1	-104
CCCC(=O)NC1CCc2c(ccc(=O)n2Cc2csc(C)n2)C1 (stereo not given)	3.79
Cc1ccnc(NC(=O)C(C)Cn2cncn2)c1 (stereo not given)	0.298
O=C(CN1CCCCCC1=O)NC1CCc2nccn2C1 (stereo not given)	2.8
COC(=O)CCC(=O)N1CCC2(CN(Cc3ccccc3F)C2)C1	5.58
Cn1nnc2c1CCN(C(=O)CC1CC1)C2COCCN1CCCC1 (stereo not given)	17.4
CCc1nnsc1C(=O)NCc1nnc2n1CCC2	0.371
Cc1cccc(C(=O)N2CCC(C(=O)c3cc(F)ccc3F)CC2)n1	-0.448
CCCS(=O)(=O)NC(C)C(=O)NCc1ccc(N2CCCC2)nc1 (stereo not given)	-11.8
CN1C(Cn2cccn2)C[C@@H]2CN(C(=O)c3cccc(C#N)c3)CC[C@@H]21 (stereo not given in full)	3.1
CCOC1COC2(CCN(Cc3ccc(C)cc3)CC2)C1 (stereo not given)	-8.28

SMILES	cytotoxicity at 10 µM [%]
Cc1ccc(C(=O)O)cc1NC(=O)C1CC=CC1	-7.25
Cn1ccnc1Sc1ncc(C(=O)N2CCCCC2)cc1Cl	-61
N#Cc1ccc(NC(=O)N2CCCCC2CN2CCCC2=O)cc1 (stereo not given)	4.65
CN1C(=O)CC2(CCN(Cc3cnn(C)c3)CC2)c2ccccc21	15.7
CC1CCCN(Cc2cccc(C(=O)Nc3nccs3)c2)C1 (stereo not given)	-5.68
Cc1nnc(N2CCCC3(CN(c4cccc(F)c4)CCO3)C2)o1 (stereo not given)	0.777
COc1cccc(CNCc2ccccc2Cl)c1O	-13.2
O=C(NCC1(O)CCc2ccccc2C1)c1cccs1 (stereo not given)	13.8
CC(C)Cn1cnnc1C1CCCN1C(=O)c1cc2ccccn2c1 (stereo not given)	-0.384
O=C(COC1CCCC1)NCCCn1nc2ccccn2c1=O	5.78
Cc1ccccc1CS(=O)(=O)CC(=O)NCc1ccccc1F	-6
CCOC(C(=O)N1CCn2c(nnc2C(C)C)C1)c1ccccc1 (stereo not given)	3.84
CC(C)(C)CN(CCC#N)Cn1cc(Cl)cn1	6.29
CN(C)C[C@@H]1C[C@@H]2CN(C(=O)c3ccoc3)CC[C@@H]2N1CC1CC1	6.71
CN1C(=O)C2(CCN(S(C)(=O)=O)CC2)c2cc(F)ccc21	-106
Cc1cc(CN(C)C(=O)C(c2ccccc2)N2CCSCC2)no1 (stereo not given)	-1.49
Cc1[nH]c2c(C)ccc(C)c2c1CC(=O)NCC(O)c1cccnc1 (stereo not given)	-2.11
CCCN1C[C@@H]2CC[C@H]1CN(Cc1cccc(-n3cccn3)c1)C2	-1.69
CN(C)c1nc2c(c(N3CCC(O)CC3)n1)CN(CC1CCNC1)CC2 (stereo not given)	-10.5
CC(=O)N1CCCN(Cc2csc(-c3ncccn3)n2)CC1	7.08
CC(=O)N(Cc1ncc(C)o1)C1CCN(CCn2cccn2)C1 (stereo not given)	6.49
O=C(C1CC1)N1CCC2(CC1)CNCCO2	-2.82

SMILES	cytotoxicity at 10 µM [%]
CCc1nnc(CN2CCCCC2Cn2nc(C)nc2C)o1 (stereo not given)	-2.4
COc1cccc(CNc2nc(C)cc(C)n2)c1OC	-6.44
O=C1CCC(=O)N1c1nn(Cc2ccccc2)cc1Cl	-14.4
CC(=O)NCC(=O)N1CCOC2(CCCN(c3ccc(C)nn3)C2)C1 (stereo not given)	0.876
Cc1nc2cc(=O)[nH]n2c(C)c1CC(=O)Nc1cnn(C(C)(C)C)c1	15
COc1cccc(C2=CCN(CCN3CCOC3=O)CC2)c1	-7.52
Cc1nc(NC(=O)NC2CC(=O)N(C(C)C)C2)nn1C(C)C (stereo not given)	-1.55
COc1cccc(N2CCN(C(=O)CCO)CC2=O)c1	3.75
Cc1c(C(=O)N[C@@H]2CC[C@@H](N3CCCC3)[C@@H]2O)[nH]c2ccc(F)cc12	-1.85
CCn1cc(NC(=O)NC2CCCc3c2cnn3CCO)cn1 (stereo not given)	5.04
COc1cc(C)sc1C(=O)N1CC(c2cccnc2)C1	-8.97
CCNC(=O)C(C)NC(=O)Nc1ccccc1SC(F)(F)F (stereo not given)	-9.5
Cc1ccc(S(=O)(=O)N2CCC(O)(CN(C)C)C2)cc1 (stereo not given)	-7.02
CN(C)C1CC2(CCN(C(=O)C3(C#N)CC3)CC2)c2ccccc21 (stereo not given)	-113
CCCc1n[nH]c(C2CN(C(=O)c3cccnc3N(C)C)CCO2)n1 (stereo not given)	-2.91
Cc1cc(N2CCCC2Cn2nc(C)cc2C)n2ncnc2n1 (stereo not given)	-2.74
Cc1c(C(=O)N[C@H]2CN(CCS(C)(=O)=O)C[C@@H]2C2CC2)cnn1C	7.02
Cc1cnn(CC(C)Nc2nc3ccccc3o2)c1 (stereo not given)	-9.49
O=C(NCCC(=O)N1CCCc2ccccc21)c1ccc(F)cc1F	-10.1
CCc1ccc2nc(-c3cnn(C)c3)cc(C(=O)N3CCCC3)c2c1	0.753
Cc1cc(-c2ccccc2C(=O)O)nc(C2CCCCN2C)n1 (stereo not given)	-0.168
CCc1cc(O)n2nc(C3CCN(C(=O)c4ccccn4)CC3)cc2n1	2.29

SMILES	cytotoxicity at 10 µM [%]
CC(=O)N1CCC(CCc2ccnc(NC(=O)c3ccccn3)c2)CC1	0.15
Cc1noc(C)c1CS(=O)(=O)CC(=O)N(C)Cc1cccc(F)c1	-8.1
Cc1ccc(CN2CCC3(CCCN(S(C)(=O)=O)C3)C2)o1 (stereo not given)	-104
CC(NCc1cnc(C2CCC2)s1)c1cccc(-n2cccn2)c1 (stereo not given)	2.34
O=S(=O)(NCCn1ccc(-c2ccccn2)n1)C1CC1	-1.04
N#Cc1cccc(N2CCCC3(CN(C(=O)c4ccc[nH]4)CCO3)C2)c1 (stereo not given)	13.3
O=C(c1cc(-c2ccco2)cs1)N1CCOCC1	4.81
O=S(=O)(C1CC1)N1CC[C@@H](OCC2CC2)[C@@H]1Cc1ccncc1	10.9
COCC(=O)N1CCN(C(=O)C2CCCCC2)[C@@H](C(=O)OC)C1	1.08
CC(C)C(CNC(=O)CCn1cncn1)N1CCc2ccccc2C1 (stereo not given)	-162
O=C(NCC1CCC1)c1ccnc(-n2ccnc2)c1	-3.67
Cc1ccc(CNC(=O)c2oc3ccccc3c2CN(C)C)n1C	0.521
COC1(CNC(=O)CCCc2ccccc2)CCSC1 (stereo not given)	4.68
Oc1nc(N2CCCC2)nc2c1CCN(Cc1ccsc1)CC2	-12
O=C(c1ccccc1)N1CCO[C@@H]2CN(c3ncccn3)C[C@@H]2C1	-6.63
CCc1cnc(NCC(CC)N2CCOCC2)nc1 (stereo not given)	12.8
CN1CCN(c2cnn(Cc3ccc(S(C)(=O)=O)cc3)c(=O)c2)CC1	-10.4
CC(NC(=O)CSCC#N)c1ccccc1 (stereo not given)	-5.9
CCc1nc(C)cn1C(=O)Nc1ccc(C)cc1	-1.64
Cc1cccc(S(=O)(=O)N2CCCC3(CCCN3S(C)(=O)=O)C2)c1 (stereo not given)	7.28
CCCn1nccc1NC(=O)CN1CCCC1Cn1nc(C)nc1C (stereo not given)	-6.84
CCCN(CCC)C(=O)c1cc(CN2CCC(O)CC2)on1	1.29
